Common to all, as to assay type: functional
Assay [1] concerns Staphylococcus aureus. Put plainly: Minimum inhibitory concentration against methicillin-resistant Staphylococcus aureus (ATCC 33591).
Assay [2] relates to Staphylococcus aureus. As to the kind of experiment: Minimum inhibitory concentration against Staphylococcus aureus. The procedure, abridged:
(§1)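 Broth microdilution, inoculum 2 × 10⁶ cfu/mL, in 1% Bacto Peptone water, overnight at 37 °C. At least three independent dilutions tested in parallel. Gentamicin susceptibility run as internal standard.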

In assay [3] the test system is Escherichia coli. As to the kind of experiment: Minimum inhibitory concentration against Escherichia coli. The method, boiled down:
as §1

Assay [4] concerns Staphylococcus epidermidis. As to the kind of experiment: Minimum inhibitory concentration against methicillin-resistant Staphylococcus epidermidis (ATCC 27626).

≈ marks a conversion by molar mass, not a printed value. Non-standard residues stand in square brackets, D forms with d. Residues, ends and D or L forms follow the SMILES beside them. *: point of attachment. OBn = c1ccc(CO*)cc1 Some results are limits rather than exact numbers.

Data on 37 molecules can be found in ChEMBL document CHEMBL1136770, “The pharmacophore of short cationic antibacterial peptides” (2003).

Turning to `NC(N)=NCCC[C@H](N)C(=O)N[C@@H](Cc1c[nH]c2ccccc12)C(=O)N[C@H](CCCN=C(N)N)C(=O)N[C@H](Cc1c[nH]c2ccccc12)C(=O)OCc1ccccc1`, the MIC – broadly, the least concentration at which growth counts as inhibited – in assay [1] was 2.5 mg/L (≈ 3.15 µM); in assay [2] it was 5 mg/L (≈ 6.31 µM); in assay [3], 75 mg/L (≈ 94.6 µM); in assay [4], 2.5 mg/L (≈ 3.15 µM).
For the molecule `NC(N)=NCCC[C@H](N)C(=O)N[C@@H](Cc1c[nH]c2ccccc12)C(=O)OCc1ccccc1`, the MIC in assay [1] is 15 mg/L (≈ 33.3 µM); in assay [2] it was 15 mg/L (≈ 33.3 µM); in assay [3] it was over 200 mg/L; in assay [4], 10 mg/L (≈ 22.2 µM).
On to `NC(N)=NCCC[C@@H](N)C(=O)N[C@@H](Cc1c[nH]c2ccccc12)C(=O)OCc1ccccc1`, for which the MIC in assay [1] is 25 mg/L (≈ 55.5 µM); in assay [2], 25 mg/L (≈ 55.5 µM); in assay [3], over 200 mg/L; in assay [4], 25 mg/L (≈ 55.5 µM).
In the case of `NC(N)=NCCC[C@H](NC(=O)[C@H](Cc1c[nH]c2ccccc12)NC(=O)[C@@H](N)CCCN=C(N)N)C(=O)N[C@@H](Cc1c[nH]c2ccccc12)C(=O)OCc1ccccc1`, the MIC amounted to 2.5 mg/L (≈ 3.15 µM) in assay [1], 2.5 mg/L (≈ 3.15 µM) in assay [2], 50 mg/L (≈ 63.1 µM) in assay [3] and 2.5 mg/L (≈ 3.15 µM) in assay [4].
As to `COC(=O)[C@H](CCCN=C(N)N)NC(=O)[C@H](Cc1c[nH]c2ccccc12)NC(=O)C1CCCCC1`, the MIC in assay [2] and in assay [3] was over 200 mg/L in each case.
For `NC(N)=NCCC[C@H](N)C(=O)N[C@H](Cc1c[nH]c2ccccc12)C(=O)OCc1ccccc1`, the MIC is 50 mg/L (≈ 111 µM) in assay [1], 50 mg/L (≈ 111 µM) in assay [2], over 200 mg/L in assay [3] and 25 mg/L (≈ 55.5 µM) in assay [4].
`NC(N)=NCCC[C@H](N)C(=O)N[C@@H](Cc1ccccc1)C(=O)OCc1ccccc1`: the minimal inhibitory concentration (MIC) in assay [1] was 200 mg/L (≈ 486 µM); in assay [2] it was 200 mg/L (≈ 486 µM); in assay [3], over 200 mg/L; in assay [4] it was 75 mg/L (≈ 182 µM).
Turning to `NC(N)=NCCC[C@@H](N)C(=O)N[C@H](Cc1c[nH]c2ccccc12)C(=O)OCc1ccccc1`, the MIC in assay [1] was 50 mg/L (≈ 111 µM); in assay [2], 50 mg/L (≈ 111 µM); in assay [3] it was over 200 mg/L; in assay [4], 20 mg/L (≈ 44.4 µM).
`NC(N)=NCCC[C@H](NC(=O)[C@@H](N)Cc1c[nH]c2ccccc12)C(=O)N[C@@H](Cc1c[nH]c2ccccc12)C(=O)OCc1ccccc1`: the MIC worked out at 5 mg/L (≈ 7.85 µM) in assay [1], 5 mg/L (≈ 7.85 µM) in assay [2], 75 mg/L (≈ 118 µM) in assay [3] and 5 mg/L (≈ 7.85 µM) in assay [4].
In the case of `N=C(N)NCCC[C@H](NC(=O)C1CCCCC1)C(=O)N[C@@H](Cc1c[nH]c2ccccc12)C(=O)OCc1ccccc1`, the MIC was 25 mg/L (≈ 44.6 µM) in assay [2] and 200 mg/L (≈ 357 µM) in assay [3].
Regarding `NC(N)=NCCC[C@@H](NC(=O)[C@H](N)Cc1c[nH]c2ccccc12)C(=O)N[C@H](Cc1c[nH]c2ccccc12)C(=O)OCc1ccccc1`, the MIC stood at 5 mg/L (≈ 7.85 µM) in assay [1], 5 mg/L (≈ 7.85 µM) in assay [2], 75 mg/L (≈ 118 µM) in assay [3] and 5 mg/L (≈ 7.85 µM) in assay [4].
On to `NC(N)=NCCC[C@H](NC(=O)[C@H](N)Cc1c[nH]c2ccccc12)C(=O)N[C@@H](Cc1c[nH]c2ccccc12)C(=O)OCc1ccccc1`, for which the MIC in assay [1] worked out at 20 mg/L (≈ 31.4 µM); in assay [2] it was 20 mg/L (≈ 31.4 µM); in assay [3], 75 mg/L (≈ 118 µM); in assay [4], 10 mg/L (≈ 15.7 µM).
`COC(=O)[C@H](CCCN=C(N)N)NC(=O)[C@H](Cc1c[nH]c2ccccc12)NC(=O)Cc1c[nH]c2ccccc12`: the MIC in assay [2] and in assay [3] was 200 mg/L (≈ 376 µM) in each case.
On to `N=C(N)NCCC[C@H](NC(=O)Cc1c[nH]c2ccccc12)C(=O)N[C@@H](Cc1c[nH]c2ccccc12)C(=O)OCc1ccccc1`, for which the MIC in assay [2] was found to be 20 mg/L (≈ 32.9 µM); in assay [3] it was 150 mg/L (≈ 247 µM).
Turning to `NC(=O)[C@H](CCCN=C(N)N)NC(=O)[C@H](Cc1c[nH]c2ccccc12)NC(=O)[C@@H](N)CCCN=C(N)N` (H-Arg-Trp-Arg-NH2), the MIC in assay [2] and in assay [3] was over 200 mg/L throughout.
On to `NCCCC[C@H](N)C(=O)N[C@@H](Cc1c[nH]c2ccccc12)C(=O)OCc1ccccc1` (H-Lys-Trp-OBn), for which the MIC in assay [1] was 25 mg/L (≈ 59.2 µM); in assay [2] it was 50 mg/L (≈ 118 µM); in assay [3], over 200 mg/L; in assay [4], 25 mg/L (≈ 59.2 µM).
`NCCCC[C@H](N)C(=O)N[C@H](Cc1c[nH]c2ccccc12)C(=O)OCc1ccccc1` (H-Lys-[dW]-OBn): the MIC is 50 mg/L (≈ 118 µM) in assay [1], 75 mg/L (≈ 178 µM) in assay [2], over 200 mg/L in assay [3] and 25 mg/L (≈ 59.2 µM) in assay [4].
In the case of `NC(N)=NCCC[C@H](NC(=O)[C@@H](N)Cc1ccccc1)C(=O)OCc1ccccc1` (H-Phe-Arg-OBn), the MIC in assay [1] is 200 mg/L (≈ 486 µM); in assay [2], over 200 mg/L; in assay [3], over 200 mg/L; in assay [4], 200 mg/L (≈ 486 µM).
`NC(=O)[C@H](CCCN=C(N)N)NC(=O)[C@H](Cc1c[nH]c2ccccc12)NC(=O)[C@H](Cc1c[nH]c2ccccc12)NC(=O)[C@@H](N)CCCN=C(N)N` (H-RWWR-NH2): the MIC in assay [2] was 100 mg/L (≈ 142 µM); in assay [3], over 200 mg/L.
In the case of `COC(=O)[C@H](CCCN=C(N)N)NC(=O)[C@H](Cc1c[nH]c2ccccc12)NC(=O)[C@H](Cc1c[nH]c2ccccc12)NC(=O)[C@@H](N)CCCN=C(N)N` (H-RWWR-OMe), the MIC in assay [1] was 50 mg/L (≈ 69.7 µM); in assay [2], 75 mg/L (≈ 105 µM); in assay [3], over 200 mg/L; in assay [4], 15 mg/L (≈ 20.9 µM).
Taken in the same sequence, the figures for `NC(N)=NCCC[C@H](NC(=O)[C@@H](N)Cc1c[nH]c2ccccc12)C(=O)OCc1ccccc1` (H-Trp-Arg-OBn) were 75 mg/L (≈ 166 µM), 200 mg/L (≈ 444 µM), over 200 mg/L and 75 mg/L (≈ 166 µM).
Consider `COC(=O)[C@H](CCCN=C(N)N)NC(=O)[C@@H](N)Cc1c[nH]c2ccccc12` (H-Trp-Arg-OMe), for which the MIC in assay [1], in assay [2], in assay [3] and in assay [4] was over 200 mg/L each time.
For the molecule `NC(=O)[C@H](Cc1c[nH]c2ccccc12)NC(=O)[C@H](CCCN=C(N)N)NC(=O)[C@@H](N)Cc1c[nH]c2ccccc12` (H-Trp-Arg-Trp-NH2), the MIC was 100 mg/L (≈ 183 µM) in assay [2] and over 200 mg/L in assay [3].
`COC(=O)[C@H](CCCN=C(N)N)NC(=O)[C@H](Cc1c[nH]c2ccccc12)NC(=O)[C@@H](N)Cc1c[nH]c2ccccc12` (H-Trp-Trp-Arg-OMe): the MIC is 200 mg/L (≈ 357 µM) in assay [1], over 200 mg/L in assay [2], over 200 mg/L in assay [3] and 100 mg/L (≈ 178 µM) in assay [4].
On to `NC(=O)[C@H](Cc1c[nH]c2ccccc12)NC(=O)[C@H](CCCN=C(N)N)NC(=O)[C@H](CCCN=C(N)N)NC(=O)[C@@H](N)Cc1c[nH]c2ccccc12` (H-WRRW-NH2), for which the MIC in assay [2] was 200 mg/L (≈ 285 µM); in assay [3] it was over 200 mg/L.
For the molecule `NC(=O)[C@H](CCCN=C(N)N)NC(=O)[C@H](Cc1c[nH]c2ccccc12)NC(=O)[C@H](CCCN=C(N)N)NC(=O)[C@@H](N)Cc1c[nH]c2ccccc12` (H-WRWR-NH2), the MIC was 200 mg/L (≈ 285 µM) in assay [2] and over 200 mg/L in assay [3].
Turning to `COC(=O)[C@H](CCCN=C(N)N)NC(=O)[C@H](Cc1c[nH]c2ccccc12)NC(=O)[C@H](CCCN=C(N)N)NC(=O)[C@@H](N)Cc1c[nH]c2ccccc12` (H-WRWR-OMe), the minimum inhibitory concentration (MIC) is 100 mg/L (≈ 139 µM) in assay [1], over 200 mg/L in assay [2], over 200 mg/L in assay [3] and 75 mg/L (≈ 105 µM) in assay [4].
Turning to `NCCCC[C@@H](N)C(=O)N[C@@H](Cc1c[nH]c2ccccc12)C(=O)OCc1ccccc1` (H-[dK]-Trp-OBn), the MIC in assay [1] was 50 mg/L (≈ 118 µM); in assay [2], 75 mg/L (≈ 178 µM); in assay [3], over 200 mg/L; in assay [4], 25 mg/L (≈ 59.2 µM).
Regarding H-RRRWWW-NH2, the MIC in assay [2] and in assay [3] was 5 mg/L each time.
Turning to H-RWRWR-NH2, the MIC in assay [2] is 25 mg/L; in assay [3], 200 mg/L.
As to H-RWRWRW-NH2, the MIC in assay [2] and in assay [3] was 5 mg/L each time.
On to H-RWWWRR-NH2, for which the MIC in assay [2] was found to be 5 mg/L; in assay [3], 25 mg/L.
Taken in the same sequence, the figures for H-WRWRW-NH2 were 10 mg/L and 15 mg/L.
Regarding H-WRWRWR-NH2, the figures for the minimal inhibitory concentration (MIC) in assay [2] and in assay [3] were 7.5 mg/L and 10 mg/L, respectively.
Regarding H-WRWRY-NH2, the MIC in assay [2] is 50 mg/L; in assay [3], 100 mg/L.
For the molecule H-WRYRW-NH2, the MIC in assay [2] was 50 mg/L; in assay [3] it was 100 mg/L.
Regarding H-WWRRRW-NH2, the figures for the MIC in assay [2] and in assay [3] were 10 mg/L and 25 mg/L, respectively.
